Assay results: PMC11182071 (Journal of Enzyme Inhibition and Medicinal Chemistry, 2024)

How the values were obtained:
α-glucosidase = assay: α-Glucosidase inhibition assay; type: biochemical, yeast; conditions: for α-glucosidase inhibition (% at 50 μM): mean ± SD, n=3
PTP1B [1] = target: T1, PTP1B (Homo sapiens, UniProt P18031); assay: Protein tyrosine phosphatase 1B inhibition assay; type: biochemical; conditions: for inhibition at 50 µM: read-out: PTP1B inhibition (% at 50 μM)
T1 sequence (P18031 1-435): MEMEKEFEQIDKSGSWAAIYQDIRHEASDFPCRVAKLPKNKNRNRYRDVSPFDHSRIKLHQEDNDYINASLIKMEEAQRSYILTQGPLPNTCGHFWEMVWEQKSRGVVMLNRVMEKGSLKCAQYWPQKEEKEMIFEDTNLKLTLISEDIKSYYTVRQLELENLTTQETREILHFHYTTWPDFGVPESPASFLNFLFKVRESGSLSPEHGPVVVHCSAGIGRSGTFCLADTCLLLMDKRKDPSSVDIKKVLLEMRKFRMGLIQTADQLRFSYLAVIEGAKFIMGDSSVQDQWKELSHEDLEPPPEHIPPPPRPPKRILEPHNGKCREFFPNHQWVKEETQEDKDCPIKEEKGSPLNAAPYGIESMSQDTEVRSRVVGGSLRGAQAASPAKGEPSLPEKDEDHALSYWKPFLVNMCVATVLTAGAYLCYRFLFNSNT

α-amylase = target: T2, α-amylase (Sus scrofa, UniProt P00690); assay: α-amylase inhibition assay; type: biochemical, porcine; conditions: read-out: α-amylase inhibition (% at 250 μM)
T2 sequence (P00690 16-511): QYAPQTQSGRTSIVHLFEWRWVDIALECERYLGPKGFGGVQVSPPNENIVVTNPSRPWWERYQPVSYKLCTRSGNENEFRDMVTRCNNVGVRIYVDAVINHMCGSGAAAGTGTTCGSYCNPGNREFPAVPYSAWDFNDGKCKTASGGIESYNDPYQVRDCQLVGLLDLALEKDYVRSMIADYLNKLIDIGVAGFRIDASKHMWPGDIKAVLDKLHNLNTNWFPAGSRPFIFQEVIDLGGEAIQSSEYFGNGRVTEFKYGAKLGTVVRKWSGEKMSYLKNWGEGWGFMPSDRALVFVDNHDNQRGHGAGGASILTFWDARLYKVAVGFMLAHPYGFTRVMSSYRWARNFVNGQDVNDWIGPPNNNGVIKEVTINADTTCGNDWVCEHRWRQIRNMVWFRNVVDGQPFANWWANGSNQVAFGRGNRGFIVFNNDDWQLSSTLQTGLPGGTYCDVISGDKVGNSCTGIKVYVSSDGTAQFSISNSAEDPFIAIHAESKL

PTP1B [2] = target: T1, PTP1B; assay: PTP1B inhibition kinetic assay; type: biochemical
Summary of the method: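 PTP1B at 100 nM reacted with p-nitrophenyl phosphate at 1, 2, 5 and 10 mM and test compound at 0, 0.5, 1.0 and 5.0 μM. Absorbance read every 3 min. Velocity taken from the time–Δabs plot. Inhibition mode from Lineweaver-Burk double-reciprocal plots; Ki from Dixon plots. Triplicate.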

[3] = tested on: insulin-resistant HepG2 cells; assay: In vitro glucose consumption assay in insulin-resistant HepG2 cells; type: cell-based, human; conditions: 24 h treatment; vs model group
Summary of the method: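 HepG2 seeded in 6-well plates at 1 × 10^5 cells/well for 24 h. Serum-starved 2 h, then made insulin-resistant with 1 × 10−6 mol/l insulin for 48 h at 37 °C, 5% CO2. Groups: control, model, low/middle/high dose of free or liposomal test compound (top 100 μg/mL), blank liposome. After 24 h treatment, medium glucose measured by glucose oxidase kit; consumption = blank-well minus sample-well glucose. Mean ± SD, n = 3.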

Solubility observations = type: physicochemical; conditions: medium not stated

With C[C@H]1O[C@H](O[C@H]2[C@H](O)[C@@H](O)[C@@H](O[C@H]3[C@H](O)[C@@H](O)C(O)O[C@@H]3CO)O[C@@H]2CO)[C@H](O)[C@@H](O)[C@@H]1N[C@H]1C=C(CO)[C@@H](O)[C@H](O)[C@H]1O (stereo partly drawn) [Acarbose, reference compound] the “α-glucosidase inhibition (% at 50 μM)” value (α-glucosidase) was 96.51 ± 0.02%.

With CC(C)=C1CC=C([C@H]2CC[C@]3(C)[C@@H]2CC[C@@H]2C4=C(CC[C@]23C)C(C)(C)[C@@H]2CC[C@H]4O2)C1=O [Compound 4, gypensapogenin A] the inhibition at 50 µM (PTP1B [1]) was 65.9 ± 1.69%, the “α-glucosidase inhibition (% at 50 μM)” value (α-glucosidase) was 25.80 ± 0.71% and the inhibition at 250 µM (α-amylase) was 31.81 ± 0.02%.

With CC(C)=C1CC([C@H]2CC[C@]3(C)[C@@H]2CC[C@@H]2C4=C(CC[C@]23C)C(C)(C)[C@@H]2CC[C@H]4O2)=CC1=O [Compound 5, gypensapogenin B] the inhibition at 50 µM (PTP1B [1]) was 67.1 ± 1.33% and the “α-glucosidase inhibition (% at 50 μM)” value (α-glucosidase) was 25.55 ± 1.75%.

In the case of CC(C)=C1CC=C([C@H]2CC[C@]3(C)[C@@H]2CC[C@@H]2[C@@]4(C)CC[C@H](O)C(C)(C)[C@@H]4CC[C@]23C)C1=O [Compound 6, gypensapogenin C], the inhibition at 50 µM (PTP1B [1]) is reported as 78.9 ± 0.87% and the “α-glucosidase inhibition (% at 50 μM)” value (α-glucosidase) is reported as 24.64 ± 0.65%.

In the case of CC(C)=C[C@H]1C=C([C@H]2CC[C@]3(C)[C@@H]2CC[C@@H]2[C@@]4(C)CC[C@H](O)C(C)(C)[C@@H]4CC[C@]23C)C(=O)O1 [Compound 7, gypensapogenin D], the IC50 (PTP1B [1]) is reported as 8.17 ± 0.63 µM, the inhibition at 50 µM (PTP1B [1]) is reported as 83.49 ± 0.62% and the “α-glucosidase inhibition (% at 50 μM)” value (α-glucosidase) is reported as 61.94 ± 1.54%. For the same compound, the IC50 (α-glucosidase; read-out: α-glucosidase IC50, mean ± SD of three replications) was 27.15 ± 0.17 µM, the inhibition at 250 µM (α-amylase) was 11.6 ± 1.24% and the Ki (PTP1B [2]) was 4.29 µM. The “Inhibition type against PTP1B (Lineweaver-Burk plot)” value (PTP1B [2]; Lineweaver-Burk double reciprocal plot) was “competitive inhibitors”, the “Glucose consumption in insulin-resistant HepG2 cells” value [3] was “did not improve the reduction of glucose consumption” and the Solubility (Solubility observations) was “poorly solubility”.

In the case of [Na+].[Na+].[Na+].[O]=[V]([O-])([O-])[O-] [Na3VO4, reference compound], the “PTP1B inhibition (% at 50 μM)” value (PTP1B [1]; 50 μM, mean ± SD, n=3) is reported as 98.07 ± 0.51%.
